Data published in ChEMBL document CHEMBL1121998, “Synthesis and hypoglycemic activity of phenylalkyloxiranecarboxylic acid derivatives” (J Med Chem, 1982).
Active and inactive are the calls of the source. The calls are words filed in the database; no cut-off is given here.

Columns and labels:
[1] = organism: Rattus norvegicus; assay: Effective dose at which 50% of the rats show at least a 25% decrease of blood glucose levels compared to controls; format: functional
Summary of the method: (§1)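 Overnight-fasted male rats (Sprague–Dawley SIV-50 or Mus Rattus, 160–200 g), 6–12 per group, dosed orally at 10 mL/kg as neutral aqueous solution or 1:1 Cremophor EL/water emulsion. Retro-orbital blood glucose by HK/G6PDH before and 2, 4, 6 h post-dose. ED50 (25%) = dose at which 50% of rats show ≥25% fall versus controls. Derived by linear or log-linear regression over at least four doses.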

[2] = tested on: Rattus norvegicus; assay: Ability to decrease blood glucose levels in fasted rats at the dose of 0.6 mmol/kg was determined; format: functional
Summary of the method: (§2)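 Male Sprague–Dawley SIV-50 or Mus Rattus rats (160–200 g), 6–12 per group, fasted overnight. Oral tube dosing as neutral aqueous solution or 1:1 Cremophor EL/water emulsion, 10 mL/kg. Retro-orbital blood taken before and at 2, 4 and 6 h; glucose measured enzymatically (HK/G6PDH). Change expressed relative to controls; two-sided Student's t test.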

[3] = tested on: Rattus norvegicus; assay: Ability to decrease blood glucose levels in fasted rats at the dose of 0.6 mmol/kg was determined; No effect; format: functional, organism-based; summary of the method: as §2
[4] = Tested for its effect on hepatic epoxide hydrolase; No significant inhibition up to 1e-3 mol/L
[5] = organism: Rattus norvegicus; assay: Effective dose at which 50% of the rats show at least a 25% decrease of blood glucose levels compared to controls; Not feasible; format: functional, organism-based; summary of the method: as §1
[6] = Compound was tested for its lethality in mice when administered perorally; format: ADME, organism-based; conditions: mouse, in vivo, po
Summary of the method: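 Groups of five female NMR mice (22-26 g), water ad libitum, food reduced to 50 g/kg body weight 18 h before dosing; single oral administration.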

[7] = organism: Rattus norvegicus; assay: Effective dose at which 50% of the rats show at least a 25% decrease of blood glucose levels compared to controls; Reverse effect at higher dose

Row | Structure (SMILES) | ED50 [1] [µmol/kg] | Decrease [2] [%] | Decrease [3] | Effect [4] | also measured
1 | O=C([O-])C1(CCCc2ccc(Cl)cc2)CO1.[Na+] (stereo not given) | 180 | <68 | – | – | –
2 | CCOC(=O)C1OC1CCc1ccccc1 (stereo not given) | – | – | inactive | – | –
3 | CCOC(=O)C1(CCCc2ccc(C)cc2)CO1 (stereo not given) | – | <27 | – | No significant inhibition up to 1e-3 mol/L | –
4 | CCOC(=O)C1(CCCCCCc2ccccc2)CO1 (stereo not given) | – | 24 | – | – | ED50 [5]: inactive
5 | O=C([O-])C1(CCCCCc2ccc(Cl)cc2)CO1.[Na+] (stereo not given) | 30 | 80 | – | No significant inhibition up to 1e-3 mol/L | LD50 [6]: 1640 µmol/kg
6 | CCOC(=O)C1(CCCCCCCc2ccccc2)CO1 (stereo not given) | – | 18 | – | – | ED50 [5]: inactive
7 | CCOC(=O)C1(CCCCCCCc2ccc(Cl)cc2)CO1 (stereo not given) | 270 | <49 | – | – | LD50 [6]: 950 µmol/kg
8 | CCN(CC)C(=O)C1(CCCc2ccccc2)CO1 (stereo not given) | – | – | inactive | – | –
9 | CCOC(=O)C1(CCCc2ccccc2)OC12CCCCC2 (stereo not given) | – | – | inactive | – | –
10 | CCOC(=O)C1(CCCc2ccc(F)cc2)CO1 (stereo not given) | – | <37 | – | – | LD50 [6]: 3960 µmol/kg
11 | CCOC(=O)C1(Cc2ccccc2)CO1 (stereo not given) | – | – | inactive | No significant inhibition up to 1e-3 mol/L | –
12 | CCOC(=O)C1(CCCc2ccc(Cl)cc2)OC12CCCCC2 (stereo not given) | – | – | inactive | – | –
13 | NC(=O)C1(CCCc2ccccc2)CO1 (stereo not given) | – | – | inactive | – | –
14 | CCOC(=O)C1(CCCc2ccc(C(C)(C)C)cc2)CO1 (stereo not given) | – | – | inactive | – | –
15 | CCOC(=O)C1(CCCc2ccccc2Cl)CO1 (stereo not given) | – | <11 | – | – | –
16 | CCOC(=O)C1(CCCCCCCCc2ccccc2)CO1 (stereo not given) | – | – | inactive | – | –
17 | CCOC(=O)C1(CCCc2ccc(Cl)cc2)OC1(C)C (stereo not given) | – | 10 | – | – | –

Row | Structure (SMILES) | ED50 [1] [µmol/kg] | Decrease [2] [%] | Decrease [3] | Effect [4] | also measured
18 | CCOC(=O)C1(CCCc2ccc(Cl)cc2)CO1 (stereo not given) | 200 | <30 | – | No significant inhibition up to 1e-3 mol/L | LD50 [6]: 2720 µmol/kg
19 | CCOC(=O)C1(CCCc2cc(Cl)ccc2OC)CO1 (stereo not given) | – | – | inactive | – | –
20 | CCOC(=O)C1(CCCCc2ccccc2)CO1 (stereo not given) | 600 | <44 | – | No significant inhibition up to 1e-3 mol/L | –
21 | CCOC(=O)C1(CCCc2cccc(C(F)(F)F)c2)CO1 (stereo not given) | 170 | <47 | – | No significant inhibition up to 1e-3 mol/L | LD50 [6]: 860 µmol/kg
22 | CCOC(=O)C1(CCCCCc2ccccc2)CO1 (stereo not given) | – | <18 | – | No significant inhibition up to 1e-3 mol/L | LD50 [6]: 880 µmol/kg; ED50 [7]: 80 µmol/kg
23 | CCOC(=O)C1(CCCc2ccc(Cl)c(Cl)c2)CO1 (stereo not given) | 330 | <29 | – | No significant inhibition up to 1e-3 mol/L | LD50 [6]: 2870 µmol/kg
24 | O=C([O-])C1(CCCc2cccc(C(F)(F)F)c2)CO1.[Na+] (stereo not given) | 80 | <77 | – | No significant inhibition up to 1e-3 mol/L | –
25 | O=C([O-])C1(CCCCCc2ccccc2)CO1.[Na+] (stereo not given) | – | <29 | – | No significant inhibition up to 1e-3 mol/L | LD50 [6]: 1060 µmol/kg; ED50 [5]: inactive
26 | CCOC(=O)C1(CCCCCc2ccc(Cl)cc2)CO1 (stereo not given) | 20 | 80 | – | No significant inhibition up to 1e-3 mol/L | LD50 [6]: 930 µmol/kg
27 | COC(=O)C1OC1CCCc1ccccc1 (stereo not given) | – | – | inactive | – | –
28 | CCOC(=O)C1(CCCc2ccccc2)OC1(C)C (stereo not given) | – | – | inactive | – | –
29 | CCNC(=O)C1(CCCc2ccccc2)CO1 (stereo not given) | – | – | inactive | – | –
30 | CCOC(=O)C1(CCCc2ccc(OC)cc2)CO1 (stereo not given) | – | – | inactive | – | –
31 | CCOC(=O)C1(CCCc2ccccc2)CO1 (stereo not given) | 1170 | <19 | – | No significant inhibition up to 1e-3 mol/L | –
32 | CCOC(=O)C1(CCCc2cccc(Cl)c2)CO1 (stereo not given) | 680 | <26 | – | – | –
33 | CCOC(=O)C1(CCc2ccccc2)CO1 (stereo not given) | – | – | inactive | No significant inhibition up to 1e-3 mol/L | –
